Publication PMC4410353 (Journal of nuclear medicine : official publication, Society …, 2009)

Test: 3-T MRI of gadofluorine M uptake in atherosclerotic-like lesions
Assay type: in vivo, rabbit
Conditions: T1-weighted MRI 1 h after i.v. 0.5 μmol/kg
How it was run: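 Rabbits had right femoral artery injury by air desiccation, then balloon angioplasty. The contralateral uninjured femoral artery served as control. Rabbits were imaged at 4–6 wk post-desiccation (n = 9), 3 wk post-angioplasty (n = 6) and 4 wk later (n = 4). 3-T T1-weighted turbo-spin-echo imaging (TR/TE 600/12 ms) was run 1 h after i.v. non-receptor-specific plaque-targeting contrast agent.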

CC(C(=O)NCC(=O)NCCCC[C@H](NC(=O)CO[C@H]1O[C@H](CO)[C@@H](O)[C@H](O)[C@@H]1O)C(=O)N1CCN(S(=O)(=O)C(F)(F)C(F)(F)C(F)(F)C(F)(F)C(F)(F)C(F)(F)C(F)(F)C(F)(F)F)CC1)N1CCN(CC(=O)O)CCN(CC(=O)O)CCN(CC(=O)O)CC1 (some centres unmarked) [gadofluorine M]
MRI uptake in control arteries: no gadofluorine M uptake
MRI signal / uptake in injured vessels (all rabbits at all TPs): increased signal
